APP 5'UTR act: activates APP 5'UTR luciferase reporter; AID 1276; activation, % at 2 µM; 190,000 tested, 1% active; SH-SY5Y APP 5'UTR luciferase reporter, luminescence; zero percent = DMSO vehicle wells;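 active = activation above a set limit, based on mean plus 3 SD of controls, cut at about 140% in these data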
STAT1 act: activators of IFN-gamma induced STAT1 signaling; 200,000 tested, 2.6% active; activation (% of control), % at 5.5 µM; NIH 3T3 STAT1-luciferase reporter, luminescence; 100% = IFN-gamma alone, no compound;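 active = activation above the screen-wide mean activation plus 3 SD, cut at about 130% in these data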
AHR activator: human AHR activation; AHR-responsive luciferase reporter cells, luminescence; P35869; activation, % at 5 µM; 320,000 tested, 2.5% active; in the data active = activation above about 47%
NF-kB neuron act: compounds increasing NF-kB expression in human neuronal cells; NF-kB reporter expression; stronger effect = higher value; fold change at 12.5 µM; 190,000 tested, 1.6% active; AID 1239; in the data active = fold change above about 3.3
MDM2 E3 inh: Mdm2 E3 ligase (human) inhibition; Q00987; cell-based MDM2 ubiquitination luciferase reporter, 2 h; 0 = plate control, 100 = twice control, blank-subtracted; signal enhancement, % at 5 µM; 210,000 tested, 0.11% active;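 active = signal enhancement of 30% or more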;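 also: luminescence tracks abundance of the self-degrading MDM2-luciferase fusion protein; higher signal means inhibition of MDM2 E3 ligase activity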
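System: stable MDM2–luciferase fusion reporter cells / Input: 2000 cells seeded into each well / Schedule: 4 h settle plus 2 h compound, 37 °C / Compound: single-point 5 µM / Buffer or medium: cells held in DMEM / Benchmarks: control and blank well means / Evaluation: percent signal gain over controls, blank-subtracted / Measured by: luciferase luminescence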
PERK inhibitor: human PERK inhibition, primary cell-based screen | Q9NZJ5 | CHO PERK-DD fusion, SEAP luminescence translation reporter | inhibition, % at 5.6 µM | 220,000 tested, 0.17% active;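 active = inhibition above the mean inhibition of all tested compounds plus 3 SD, set separately per screening campaign, cut at about 2.9% in these data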;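 also: PERK kinase domain activated by AP20187 dimerizer at 100 nM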
Target sequence (Q9NZJ5 whole entry, looked up, the tested form may be a part): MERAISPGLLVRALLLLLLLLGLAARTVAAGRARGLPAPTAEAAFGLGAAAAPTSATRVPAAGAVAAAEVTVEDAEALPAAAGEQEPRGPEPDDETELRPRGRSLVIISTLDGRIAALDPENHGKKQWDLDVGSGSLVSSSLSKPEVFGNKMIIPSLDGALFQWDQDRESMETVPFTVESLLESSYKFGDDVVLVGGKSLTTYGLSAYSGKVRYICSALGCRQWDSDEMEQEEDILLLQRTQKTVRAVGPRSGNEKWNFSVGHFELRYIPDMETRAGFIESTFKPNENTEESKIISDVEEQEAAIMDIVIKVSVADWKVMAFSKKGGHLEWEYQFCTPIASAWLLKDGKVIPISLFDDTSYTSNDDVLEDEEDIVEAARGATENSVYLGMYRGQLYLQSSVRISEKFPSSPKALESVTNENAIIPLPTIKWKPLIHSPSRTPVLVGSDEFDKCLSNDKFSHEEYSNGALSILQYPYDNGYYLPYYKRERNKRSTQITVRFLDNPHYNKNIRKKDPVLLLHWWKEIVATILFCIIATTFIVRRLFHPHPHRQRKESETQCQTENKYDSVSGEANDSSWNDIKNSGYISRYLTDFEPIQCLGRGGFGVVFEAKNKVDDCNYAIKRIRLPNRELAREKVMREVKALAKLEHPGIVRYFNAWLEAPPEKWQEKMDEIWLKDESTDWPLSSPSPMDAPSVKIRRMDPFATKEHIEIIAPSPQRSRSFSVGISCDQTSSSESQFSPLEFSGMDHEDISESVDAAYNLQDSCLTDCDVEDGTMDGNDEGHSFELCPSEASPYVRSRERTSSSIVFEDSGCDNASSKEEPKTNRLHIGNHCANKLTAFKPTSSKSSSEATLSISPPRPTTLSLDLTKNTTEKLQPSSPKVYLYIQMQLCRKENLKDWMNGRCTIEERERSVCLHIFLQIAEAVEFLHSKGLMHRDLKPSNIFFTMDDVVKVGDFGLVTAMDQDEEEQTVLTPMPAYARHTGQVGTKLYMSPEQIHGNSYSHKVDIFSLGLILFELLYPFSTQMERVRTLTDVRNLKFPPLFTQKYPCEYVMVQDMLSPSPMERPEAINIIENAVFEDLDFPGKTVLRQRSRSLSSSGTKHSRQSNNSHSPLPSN
Numbers stand for hits; - = inactive; . = no result shown. Sampled rows, rich in hits. Any-hit rate of the full collection: about 4.5%.

SMILES	APP 5'UTR act	STAT1 act	AHR activator	NF-kB neuron act	MDM2 E3 inh	PERK inhibitor
CCc1ccc(C(=O)NNc2ccc(F)cc2F)cc1	.	.	-	.	-	-
O=C(O)c1ccc(-c2ccc(Cl)cc2Cl)o1	-	-	-	-	-	-
CCOc1ccc(NC(=S)NN(C)C(=S)Nc2ccc(OCC)cc2)cc1	-	-	-	-	-	-
COc1ccc(OC)c(/C=C/C(=O)NC2=NCCS2)c1	-	-	-	-	-	-
Nc1c(C(=O)N/N=C/c2cccnc2)cnn1-c1ccccc1	-	-	51	-	-	-
CCN(CC)C(=O)c1[nH]cnc1C(=O)Nc1cccc(Cl)c1	.	.	67.2	.	.	.
CC1CCN(C(=S)NCCc2ccccc2)CC1	-	-	-	3.37	-	-
Cc1cc2ccccn2c1C(=O)Nc1ccccc1	-	-	59.5	-	-	-
COc1ccc(Nc2nc(OC)nc(N3CCOCC3)n2)cc1	-	-	51	-	-	-
COc1ccccc1C(=O)Nc1cccc(NC(C)=O)c1	-	-	-	-	-	-
C=CCNc1nc(-c2ccc3c(c2)OCCO3)cs1	.	.	-	.	.	.
Cc1ccc(/C=C2\SC(N3CCCCC3)=NC2=O)cc1	.	.	71	.	.	.
Cc1cc(C)c(NC(=O)CNC(=O)c2cc([N+](=O)[O-])ccc2N2CCOCC2)c(C)c1	.	.	-	.	.	.
Cc1cc2nc(-c3ccc(SCC(=O)Nc4ccc5c(c4)OCCO5)nc3)[nH]c2cc1C	180	-	-	-	-	-
CN(CC(=O)NCc1cccs1)CC(=O)Nc1ccc(F)c(F)c1F	.	.	-	.	.	.
O=C(c1cc(COc2ccc(F)cc2Cl)on1)N1CC2C[C@@H]3CC1C[C@H](C2)C3	.	.	-	.	.	.
O=C(O)Cn1ccc2cc(S(=O)(=O)N3CCCCCC3)ccc21	.	.	-	.	.	.
N/C(=N\OC(=O)c1ccc(F)cc1)c1cccc([N+](=O)[O-])c1	.	.	-	.	.	.
Nc1ccccc1-c1nc2ccccc2[nH]1	-	-	55.1	-	-	-
CCOc1cc(C(=O)N=c2sccn2C)cc(Br)c1OC	.	.	55	.	.	.
O=C(Nc1nc(-c2cccs2)cs1)C1=COCCO1	-	148.7	-	3.6	-	-
COc1ccc2nc(-c3ccc(Cl)cc3)cc(C(=O)O)c2c1	.	.	-	.	-	-
O=C(Nc1ccc(F)c(Cl)c1)c1nsc(Cl)c1Cl	.	.	-	.	-	-
O=C(Nc1ccc2cn[nH]c2c1)c1ccccc1F	-	147	105	-	-	-
CCOC(=O)c1cc(-c2ccc(F)cc2)n(CCC(=O)NC2CCN(Cc3ccccc3)CC2)c1C	-	-	-	3.7	-	-
SMILES	APP 5'UTR act	STAT1 act	AHR activator	NF-kB neuron act	MDM2 E3 inh	PERK inhibitor
O=C(Nc1ccc(F)cc1)c1cc2ccccc2o1	.	.	72	.	.	.
CCC(=O)N1CCN(c2ccc(NC(=O)c3ccc([N+](=O)[O-])o3)cc2Cl)CC1	-	129.6	.	-	-	-
C=CCNc1nc(Nc2ccccc2F)nc(OCC)n1	-	142.5	-	-	-	-
O=C(O)c1ccccc1Nc1ccc([N+](=O)[O-])cc1	-	139.3	-	-	-	-
C=CC[C@@H](CC(=O)N[C@H](CO)Cc1ccccc1)C(=O)NCCOC(=O)[C@@H](CC=C)CC(=O)OC(C)(C)C	.	.	-	.	.	.
CN(C)c1ccc(NC(=O)CSc2nnc(-c3cnccn3)n2C)cc1	.	.	51	.	.	.
Cc1ccc(N/C=C2\CCCCC2=O)nc1	-	135	-	-	-	-
CCOC(=O)NC(=O)CSc1nc(C)cc(C)c1C#N	-	-	-	3.41	-	-
O=C(c1ccccc1)c1cc(-c2ccccc2)on1	184	-	-	-	-	-
CCOC(=O)CSc1ccc(-c2nc3cc(C)c(C)cc3[nH]2)cn1	-	-	-	-	-	-
O=C(O)c1ccc2c(=O)n3c(nc2c1)/C(=C/c1ccccc1C(F)(F)F)CCCC3	-	-	-	-	-	-
NS(=O)(=O)c1ccc(CNC(=O)c2cccnc2Cl)cc1	.	.	-	.	.	.
CCNc1nc(NC(C)C)nc(SCCOc2ccc(C)cc2)n1	-	-	47.1	-	-	-
CC1=C/C(=N\OS(=O)(=O)c2ccccc2)C(C(C)C)=CC1=O	-	-	-	5.9	-	-
COc1ccc(NC(=O)c2cc3ccccc3o2)cc1	138	146	-	5.3	-	-
COc1ccc(-c2nc(NC3=NCCCCC3)sc2C)cc1	-	-	73.1	-	-	-
CCOC(=O)c1c(C)[nH]c2cc(Br)c(OC)cc12	-	-	51.2	-	-	-
Clc1ccc(Cn2ncc3c(NCc4ccco4)ncnc32)c(Cl)c1	-	-	-	-	-	-
Fc1ccc(-c2ccc(Nc3cccc(F)c3)nn2)cc1	-	143.7	-	-	-	-
CCS(=O)(=O)c1nc(S(=O)(=O)c2ccc(C)cc2)c(NCCCn2ccnc2)s1	.	.	-	.	.	.
O=C(NNC1=Nc2cccc3cccc1c23)c1ccc(Br)cc1	-	-	-	-	-	-
COc1ccc(CC(=O)NCC(=O)Nc2ccccc2Br)cc1	.	.	-	.	.	.
O=C(c1ccco1)N1CCN(C(=O)N2CCCC2)CC1	-	-	-	-	-	-
CCN(CC)C(=O)CSc1nnc2nnc3cc(OC)ccc3n12	.	.	-	.	-	-
Nc1cccc(-c2cn3cc(C(F)(F)F)cc(Cl)c3n2)c1	.	130	63	6.8	-	-
SMILES	APP 5'UTR act	STAT1 act	AHR activator	NF-kB neuron act	MDM2 E3 inh	PERK inhibitor
Cc1cc(C(=O)Nc2sc(C)c(C)c2C#N)c(C)o1	-	-	76	-	-	-
Cn1cccc1-c1nc2ccc(NC(=O)c3ccco3)cc2[nH]1	-	-	-	-	-	-
COc1cc(OC)cc(C(=O)Nc2nc3ccccc3[nH]2)c1	-	131.0	-	-	-	-
c1ccc(C(Cc2nc(-c3cccnc3)no2)c2ccccc2)cc1	-	-	-	-	-	-
O=C(OCc1nc2ccccc2s1)c1ccco1	-	143	-	-	-	-
O=C(COc1ncnc2ccccc12)c1ccc(Cl)cc1	-	134	-	-	-	-
CC1CCCCC12NC(=O)N(CC(=O)N1CCN(S(=O)(=O)/C=C/c3ccccc3)CC1)C2=O (stereo unspecified)	.	.	-	.	.	.
C/C(=N\Nc1ccc(F)cc1F)c1cccs1	-	129	-	-	-	-
O=C(O)COc1ccccc1/C=N/NC(=O)c1cc(-c2ccc(Cl)cc2)nc2ccccc12	.	.	63.8	.	.	-
COc1ccc(-c2nn(-c3ccccc3)cc2/C=N/NC(N)=S)cc1OC	-	-	-	-	-	-
CCCCSc1nc2c(cnn2-c2ccccc2)c(=O)n1N	167.5	140.9	-	4.7	-	-
O=C(/C=C\Nc1ccc(Cl)cn1)c1ccc(Br)cc1	-	134	-	-	-	-
C=C(C)c1sc(-c2ccccc2)nc1C	.	.	-	.	.	.
CCOC(=O)c1ccc(NC(=O)N2CCc3ccccc32)cc1	205.3	-	-	7.88	-	-
